pIC50: −log10 of the molar value. Active and inactive are the calls of the source. No cut-off for these calls is given here.
Key:
Mus musculus [1] = species on record: Mus musculus; test: Inhibition of TPA-induced skin tumor promotion in ICR mouse assessed as incidence of skin papilloma at 85 nmol after 10 weeks; assay type: functional
Procedure, shortened: (§1)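 Specific pathogen-free ICR mice, 15 per group, were initiated with DMBA and promoted with TPA, with or without 85 nmol compound. Papilloma incidence and mean papillomas per mouse were recorded up to 20 weeks of promotion. Groups were compared by Student's t-test.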

Human gammaherpesvirus 4 [2] = test: Inhibition of TPA-induced Epstein-Barr virus early antigen activation assessed as EBV-EA induction in Raji cells at 3.2 nM after 48 hrs relative to TPA; values are per cent of control; conditions: human gammaherpesvirus 4, Raji
Raji = test: Cell viability of Raji cells at 320 nM; assay type: functional, Homo sapiens
Human gammaherpesvirus 4 [3] = test: Inhibition of TPA-induced Epstein-Barr virus early antigen activation assessed as EBV-EA induction in Raji cells at 320 nM after 48 hrs relative to TPA; values are per cent of control; conditions: human gammaherpesvirus 4, Raji
[4] = Scavenging activity against NO generation in human Chang liver cells assessed as inhibition of NOR1-activation at 350 nM relative to NOR1; assay type: functional
Human gammaherpesvirus 4 [5] = test: Inhibition of TPA-induced Epstein-Barr virus early antigen activation assessed as EBV-EA induction in Raji cells at 0.32 nM after 48 hrs relative to TPA; values are per cent of control; conditions: human gammaherpesvirus 4, Raji
Human gammaherpesvirus 4 [6] = test: Inhibition of TPA-induced Epstein-Barr virus early antigen activation in Raji cells after 48 hrs; assay type: functional, organism-based; conditions: human gammaherpesvirus 4, Raji
Mus musculus [7] = species on record: Mus musculus; test: Inhibition of TPA-induced skin tumor promotion in ICR mouse assessed as incidence of skin papilloma at 85 nmol after 20 weeks; assay type: functional; conditions: values are per cent of control; procedure, shortened: as §1
Mus musculus [8] = species on record: Mus musculus; test: Inhibition of TPA-induced skin tumor promotion in ICR mouse assessed as reduction in number of skin papillomas at 85 nmol; assay type: functional, organism-based; procedure, shortened: as §1
Human gammaherpesvirus 4 [9] = test: Inhibition of TPA-induced Epstein-Barr virus early antigen activation assessed as EBV-EA induction in Raji cells at 32 nM after 48 hrs relative to TPA; values are per cent of control; conditions: human gammaherpesvirus 4, Raji

Row | SMILES | pIC50 (Human gammaherpesvirus 4 [6]) | Papilloma incidence % (Mus musculus [1]) | level, % of control at 0.0032 µM (Human gammaherpesvirus 4 [2]) | Activity (Raji) | level, % of control at 0.32 µM (Human gammaherpesvirus 4 [3]) | Activity [4] | level, % of control at 0.00032 µM (Human gammaherpesvirus 4 [5]) | response, % of control (Mus musculus [7]) | Activity (Mus musculus [8]) | level, % of control at 0.032 µM (Human gammaherpesvirus 4 [9])
1 | C=C(CC[C@@H](C)[C@H]1CC[C@@]2(C)[C@@H]3CC[C@H]4C(C)(C)C(=O)CC[C@@]45C[C@@]35CC[C@]12C)C(C)C | 8.04 |  | 73.5% | 70% | 3.1% | 1.9 | 96.1% |  |  | 26.4%
2 | CC(C)=C(C)CC[C@@H](C)[C@H]1CC[C@@]2(C)[C@@H]3CC[C@H]4C(C)(C)[C@@H](O)CC[C@@]45C[C@@]35CC[C@]12C [CYCLOBRANOL] | 8.03 |  | 71.3% | 70% | 0% | 1.9 | 94.5% |  |  | 30.5%
3 | CC(C)CCC[C@@H](C)[C@@H]1CC[C@@]2(C)[C@@H]3CC[C@H]4C(C)(C)[C@@H](O)CC[C@@]45C[C@@]35CC[C@]12C | 8.03 |  | 71.2% | 70% | 0% | 1.6 | 94.2% |  |  | 30.8%

The next lines start with results.

Row | pIC50 (Human gammaherpesvirus 4 [6]) | SMILES | Papilloma incidence % (Mus musculus [1]) | level, % of control at 0.0032 µM (Human gammaherpesvirus 4 [2]) | Activity (Raji) | level, % of control at 0.32 µM (Human gammaherpesvirus 4 [3]) | Activity [4] | level, % of control at 0.00032 µM (Human gammaherpesvirus 4 [5]) | response, % of control (Mus musculus [7]) | Activity (Mus musculus [8]) | level, % of control at 0.032 µM (Human gammaherpesvirus 4 [9])
4 | 8.21 | CC(C)C(O)(CO)CC[C@@H](C)[C@H]1CC[C@@]2(C)[C@@H]3CC[C@H]4C(C)(C)[C@@H](O)CC[C@@]45C[C@@]35CC[C@]12C (stereo not given in full) | 20% | 63.2% | 70% | 0% | 2.2 | 81% | 80% | Active | 13%
5 | 8.17 | COCC(O)(CC[C@@H](C)[C@H]1CC[C@@]2(C)[C@@H]3CC[C@H]4C(C)(C)[C@@H](O)CC[C@@]45C[C@@]35CC[C@]12C)C(C)C (stereo not given in full) | 27% | 65.4% | 70% | 0% | 2.1 | 83.1% | 87% | Active | 15.2%
6 | 8.05 | C=C(C)[C@@H](C)CC[C@@H](C)[C@H]1CC[C@@]2(C)[C@@H]3CC[C@H]4C(C)(C)[C@@H](O)CC[C@@]45C[C@@]35CC[C@]12C [CYCLOLAUDENOL (24S)] |  | 70% | 70% | 0% | 1.8 | 93.6% |  |  | 30.6%
7 | 8.00 | C=C(CC[C@@H](C)[C@H]1CC[C@@]2(C)[C@@H]3CC[C@H]4C[C@@H](OC(C)=O)CC[C@@]45C[C@@]35CC[C@]12C)C(C)C |  | 73.1% | 70% | 0% | 1.5 | 96.3% |  |  | 31.4%

Reference: ChEMBL document CHEMBL1143693, “Cancer chemopreventive effects of cycloartane-type and related triterpenoids in in vitro and in vivo models” (J Nat Prod, 2007)
